# Screening results deposited in PubChem BioAssay by Johns Hopkins Ion Channel Center.
# Shown are actives, neighbours in structure and some others; about 3.1% of the full set was active somewhere.
# KCNK9 block: blocks the human KCNK9 two-pore domain potassium channel | HEK293 KCNK9, FluxOR thallium flux fluorescence; active compounds read low | 1.2% of 310,000 active | B-score at 10 µM | Q9NPC2 | AID 488922;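 active = ratio B-score over 3 SD below the library mean, with starting fluorescence within 5 SD of its mean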;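 also: negative B-score means less thallium flux so channel inhibition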
# Target sequence (Q9NPC2 whole entry, looked up, the tested form may be a part): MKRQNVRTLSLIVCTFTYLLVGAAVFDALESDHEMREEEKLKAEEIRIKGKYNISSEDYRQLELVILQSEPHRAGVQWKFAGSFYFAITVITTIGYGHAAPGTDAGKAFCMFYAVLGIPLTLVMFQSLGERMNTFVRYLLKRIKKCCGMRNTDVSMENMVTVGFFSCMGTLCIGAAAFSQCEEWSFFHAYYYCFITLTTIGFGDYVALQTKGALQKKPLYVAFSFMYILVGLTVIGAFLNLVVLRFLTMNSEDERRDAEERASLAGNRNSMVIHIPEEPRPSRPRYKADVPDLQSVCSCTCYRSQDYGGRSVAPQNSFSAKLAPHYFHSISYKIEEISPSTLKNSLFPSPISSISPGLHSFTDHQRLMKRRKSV
# KCNQ1 inh: inhibitors of human KCNQ1 potassium channel; P51787; CHO-K1 KCNQ1, FluxOR thallium flux fluorescence; active compounds read high; B-score at 10 µM; 1.3% of 310,000 active;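 active = compounds whose thallium flux B-score, printed positive for inhibition, exceeds three library SD while starting fluorescence stays within three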;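 also: channel opened by potassium depolarization with thallium stimulus after 20 min compound exposure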
# hERG protect: compounds protecting human hERG from proarrhythmic drug block; Q12809; CHO-hERG, FluxOR thallium flux, dofetilide IC70 present; activation (rescue from dofetilide block), less the hit threshold, % at 10 µM; 0.51% of 310,000 active; AID 1511;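 active = activation above the mean of controls blocked by dofetilide plus 5 SD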;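 also: thallium influx through hERG after potassium depolarization seen as dye fluorescence rise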
# KCNQ1 act: potentiators or activators of human KCNQ1 potassium channel. P51787. CHO-K1 KCNQ1, thallium flux FluxOR fluorescence; active compounds read high. B-score at 10 µM. 0.35% of 310,000 active. AID 2648;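 active = fluorescence ratio B-score, a plate-corrected score, at least three library SD, with initial intensity B-score within 5 SD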
#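 Doses: Single concentration per compound, DMSO matched to controls | Test system: KCNQ1-transfected CHO-K1 cells | Timing: 90 min dye loading and 20 min compound exposure, both at room temperature | Measured by: Kinetic FluxOR thallium fluorescence, 10-s 1-Hz baseline, 110-s post-stimulus read | Medium: Assay buffer with matched DMSO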
# KCNK3 inh: human KCNK3 channel inhibition, primary screen; CHO-KCNK3 thallium flux, FluxOR fluorescence; active compounds read low; B-score at 10 µM; 0.84% of 340,000 active;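 active = B-score under library mean minus 4 SD, starting fluorescence ratio at most library mean plus 5 SD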;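 also: more negative B-score means stronger inhibition of thallium flux through KCNK3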
# KCNK9 inh conf: confirmation of human KCNK9 potassium channel inhibitors. shares compounds with KCNK9 block. HEK293 KCNK9 cells, FluxOR thallium flux fluorescence. inhibition, % at 10 µM. 43% of 4,900 active;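 active = thallium signal inhibited by more than 5 SD of the compound-free buffer control wells, on both duplicate plates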;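 also: 0% = assay buffer control wells without compound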
# Kir21 sel: selectivity of KCNK9 modulators against mouse Kir2.1; shares compounds with KCNK9 block; inhibition, % at 10 µM; 4% of 4,900 active; Kir2.1 cells, FluxOR thallium flux fluorescence;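 active = thallium signal drop more than 5 SD beyond the mean of the no-compound control wells, seen in both duplicate plates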;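 also: signal is fluorescence rise after thallium addition divided by baseline fluorescence; plate controls were assay buffer only for no effect and full block by chlorpromazine control for full effect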
# KCNK9 uninduced: non-induced cell nonspecific activity of KCNK9 modulators. inhibition, % at 10 µM. shares compounds with KCNK9 block. non-induced KCNK9-HEK293, FluxOR thallium flux. 40% of 4,900 active;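 active = thallium signal drop beyond 5 SD of the untreated control mean, on both duplicate plates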;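 also: plate controls were buffer only IC0 wells for no effect and SID17386958 at its maximal inhibitory level for full effect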
# Active calls of the source: *; i = inactive; nt = not tested or not shown.
SMILES,KCNK9 block,KCNQ1 inh,hERG protect,KCNQ1 act,KCNK3 inh,KCNK9 inh conf,Kir21 sel,KCNK9 uninduced
Cn1nc(C(C)(C)C)c([N+](=O)[O-])c1C(=O)Nc1ccccc1,i,i,-10,i,i,nt,nt,nt
Cc1cc(C)cc(NC(=O)N2CCN(S(C)(=O)=O)CC2)c1,i,i,-7,i,i,nt,nt,nt
CCOC(=O)Cn1nc(-c2ccccc2)nc1-c1ccccc1,i,i,-9,i,i,nt,nt,nt
Cc1cccc(C)c1NC(=O)N1CCC(n2cnc3ccccc32)CC1,i,i,-17,i,i,nt,nt,nt
CCN(CC(=O)NCc1ccncc1)S(=O)(=O)c1ccc(OC)cc1,i,i,-4,i,i,nt,nt,nt
COc1ccc(/C=N/N2C(=O)c3ccccc3C2=O)cc1,i,i,-1,i,i,nt,nt,nt
O=c1cc(/C=C/c2ccccc2)oc2c1ccc1ccccc12,-8.3*,i,-15,i,i,i,i,i
COc1cc(N=c2ssnc2Cl)c(OC)cc1Cl,i,i,-20,i,i,i,i,i
CCCCCCn1c(N2CCN(c3ccccc3)CC2)nc2c1c(=O)n(C)c(=O)n2C,-8.5*,i,-23,i,i,43%*,i,40%*
O=C1ON=C(c2ccc(Cl)cc2)/C1=C/c1ccc(O)cc1,i,8*,-9,i,nt,i,i,i
c1ccc(-c2nc(-c3nccc4ccccc34)oc2-c2ccccc2)cc1,i,i,-9,i,i,i,i,i
Cc1ccccc1-n1ncc2c(SCC(=O)N3c4ccccc4CC3C)ncnc21 (configuration not stated),i,i,-7,i,i,i,i,i
CC1Nc2ncnc(N3CCc4ccccc4C3)c2N(Cc2ccc(Br)cc2)C1=O (configuration not stated),-11*,i,-16,i,i,31%*,i,30%*
CCOC(=O)n1c(=O)n(Cc2ccc(Cl)cc2Cl)c2ccccc21,-17*,i,-8,i,i,76%*,i,i
CCc1cc(C(c2ccc(OC)c(OC)c2)N2CCOCC2)c(NC(=O)c2ccccc2)s1 (configuration not stated),i,i,-13,i,i,i,i,i
O=C(COC(=O)COc1ccc2c(c1)CCC2)Nc1ccccc1C(F)(F)F,nt,nt,nt,nt,i,nt,nt,nt
Cc1ccc(-c2noc(CN(C(=O)C(c3ccccc3)c3ccccc3)C(C)C)n2)cc1,-12*,i,-23,i,i,40%*,i,33%*
COc1ccc(N2CCN(Cc3csc(C)c3-c3ccc(C)cc3)CC2)cc1,i,i,-3,i,i,i,i,i
COc1ccc(-c2cc(C(=O)N/N=C/c3cccnc3)c3cc(C)cc(C)c3n2)cc1,i,i,-10,i,i,nt,nt,nt
CCOc1ccc(N2C=Nc3ccc(OCC)cc3C2)cc1,i,i,-5,i,i,nt,nt,nt
C=CCn1c(COc2ccc3c(c2)CCCC3)nnc1SCC(=O)Nc1cccc(SC)c1,i,9*,-10,i,i,i,i,30%*
COC(=O)c1ccc(Oc2nc(C)cc(Oc3ccccc3)n2)cc1,i,i,-11,i,i,i,i,i
Brc1cc2c(cc1C1Nc3ccccc3C3C=CCC31)OCO2 (configuration not stated),-8.3*,i,-12,i,i,56%*,i,42%*
CC(C)C[C@H]1CN=C(Nc2ccccc2)N1CCCC1CCCC1,i,i,-18,i,i,nt,nt,nt
CCS(=O)c1ccccc1C(=O)OCC(=O)N1CCC(c2ccccc2)=N1 (configuration not stated),nt,nt,nt,nt,i,nt,nt,nt
SMILES,KCNK9 block,KCNQ1 inh,hERG protect,KCNQ1 act,KCNK3 inh,KCNK9 inh conf,Kir21 sel,KCNK9 uninduced
N#Cc1sc(NCc2ccccn2)nc1Cl,i,i,-3,i,i,nt,nt,nt
COc1ccc(-c2[nH]ncc2/C=C(/C#N)C(=O)NC2CCCCCC2)cc1,i,i,-9,i,i,i,i,i
COc1ccc(C(=O)C2CCCN(C(=O)C3=CCCC3)C2)c(C)c1 (configuration not stated),i,i,-14,i,i,i,i,i
COc1ccccc1Cc1noc(COc2cccc(C)c2C)n1,i,i,-14,i,i,i,i,i
O=c1c2ccccc2[nH]c(=S)n1CCN1CCCCC1,i,i,-4,i,i,nt,nt,nt
O=C(NCc1ccccc1)C1=C[C@H](c2ccc(Br)cc2)C[C@H](OCc2ccc(CO)cc2)O1,i,i,-11,i,i,i,i,i
Cc1ccc(-c2nn(-c3ccccc3)cc2/C=N/n2c(-c3cccs3)n[nH]c2=S)cc1,i,i,-8,i,i,i,i,i
CCC(=O)NC(=S)NNC(=O)c1ccc(O)cc1,-8.2*,i,-5,i,i,i,i,27%*
CC(=O)Oc1ccc(C)cc1-n1nc2ccccc2n1,i,i,-16,i,i,nt,nt,nt
COc1ccc(CC(=O)Nc2cccc(-c3csc(C)n3)c2)cc1,i,i,-2,i,i,nt,nt,nt
CCOC(=O)c1cnn(-c2nc(SC)nc3sc4c(c23)CCCC4)c1N,-16*,i,9.2*,12*,i,66%*,i,33%*
Cc1ccc(NC(=O)CN2CCc3cc4c(cc3C2C)OCCCO4)cc1C (configuration not stated),i,i,-11,i,i,i,i,31%*
CC(C)(C)c1ccc(C(=O)N2CCCC2c2cccs2)cc1 (configuration not stated),i,i,-11,i,i,i,i,i
COC(=O)c1ccccc1S(=O)(=O)N1CCC(C(=O)OCc2ccc([N+](=O)[O-])cc2)CC1,i,i,-8,i,i,nt,nt,nt
CCn1cc(C(=O)N2CCCC(C(=O)c3ccc4ccccc4c3)C2)cn1 (configuration not stated),i,i,-3,i,i,i,i,i
